What was measured:
human TLR2 = human TLR2 (Homo sapiens, UniProt O60603+Q15399); test: SEAP reporter gene detection assay in HEK-Blue hTLR2 cells; assay type: cell-based
In short: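 HEK-Blue hTLR2 cells (SEAP reporter), 4 × 10^4/well, grown 24 h. Then 24 h in Opti-MEM/0.5% FBS with compounds at 0–50 μM or 0–100 μM. Pam3CSK4 (0–66 nM) used as reference agonist. Supernatant heat-treated 30 min at 65°C, cooled, mixed with SEAP buffer and CSPD substrate; luminescence read after 20 min.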

human TLR1/2 = human TLR1/2 (Homo sapiens, UniProt O60603+Q15399); test: Competition binding ELISA assay with biotin-labeled Pam3CSK4; conditions: 50 nM (100 ng/ml) Biotin-Pam3, 0 to 7 μM CU-T12-9
In short: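 Human TLR1 (5 μg/ml) plus TLR2 (4 μg/ml), or BSA, coated in 0.1 M acetate pH 5.0 overnight at 4°C. Blocked with 5% BSA 1 h. Biotin-Pam3CSK4 with or without test compound, 1 h RT. Then streptavidin-HRP (1:2000) 1 h, TMB 10–30 min, stopped with 1 M H3PO4. A450 read, 620 nm reference. Signal at zero compound set as 100%.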

HEK-Blue hTLR2 cells = test: MTT cell viability assay in HEK-Blue hTLR2 cells; assay type: cell-based, human; conditions: up to 100 μM, 24 h
In short: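 HEK-Blue hTLR2 cells, 40,000/well in DMEM/10% FBS, grown 24 h at 37°C, 5% CO2. Medium then replaced by Opti-MEM (0.5% FBS, non-essential amino acids) with compounds at 0–100 μM for 24 h. MTT added for 4 h; formazan dissolved in DMSO; A560 read. Cytotoxicity % = 1 − (sample − blank)/(control − blank), ×100.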

TNF-α = TNF-α ELISA in Raw 264.7 cells; assay type: cell-based; conditions: Mus musculus, RAW264.7, 24 h, read-out: EC50, TNF-α production
In short: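 RAW 264.7 cells, 1 × 10^6/well in six-well plates, grown 24 h. Medium refreshed (RPMI 1640). Treated 24 h with test compound; 66 nM Pam3CSK4 as positive control. Supernatants frozen at −80°C. TNF-α quantified by sandwich ELISA against recombinant cytokine standards, each sample in triplicate.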

human TLR5 = human TLR5 (Homo sapiens, UniProt O60602); test: SEAP reporter gene detection assay in HEK-Blue TLR5 cells; assay type: cell-based; conditions: 0 to 20 μM, 24 hours
In short: (§1)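 HEK 293 cells stably carrying the human TLR and a SEAP reporter, 4 × 10^4/well, grown 24 h. Then 24 h in Opti-MEM/0.5% FBS with test compound. Positive controls: poly(I:C) 0–10.9 μg/ml (TLR3), LPS 0–36.5 ng/ml (TLR4), FLA-BS 0–10 μg/ml (TLR5), R848 0–6 μg/ml (TLR7, TLR8). Supernatant heated 30 min at 65°C, then CSPD substrate added; luminescence read after 20 min.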

human TLR3 = target: T1, human TLR3 (Homo sapiens, UniProt O15455); test: SEAP reporter gene detection assay in HEK-Blue TLR3 cells; assay type: cell-based; conditions: 0 to 20 μM, 24 hours
T1 sequence (O15455 24-904): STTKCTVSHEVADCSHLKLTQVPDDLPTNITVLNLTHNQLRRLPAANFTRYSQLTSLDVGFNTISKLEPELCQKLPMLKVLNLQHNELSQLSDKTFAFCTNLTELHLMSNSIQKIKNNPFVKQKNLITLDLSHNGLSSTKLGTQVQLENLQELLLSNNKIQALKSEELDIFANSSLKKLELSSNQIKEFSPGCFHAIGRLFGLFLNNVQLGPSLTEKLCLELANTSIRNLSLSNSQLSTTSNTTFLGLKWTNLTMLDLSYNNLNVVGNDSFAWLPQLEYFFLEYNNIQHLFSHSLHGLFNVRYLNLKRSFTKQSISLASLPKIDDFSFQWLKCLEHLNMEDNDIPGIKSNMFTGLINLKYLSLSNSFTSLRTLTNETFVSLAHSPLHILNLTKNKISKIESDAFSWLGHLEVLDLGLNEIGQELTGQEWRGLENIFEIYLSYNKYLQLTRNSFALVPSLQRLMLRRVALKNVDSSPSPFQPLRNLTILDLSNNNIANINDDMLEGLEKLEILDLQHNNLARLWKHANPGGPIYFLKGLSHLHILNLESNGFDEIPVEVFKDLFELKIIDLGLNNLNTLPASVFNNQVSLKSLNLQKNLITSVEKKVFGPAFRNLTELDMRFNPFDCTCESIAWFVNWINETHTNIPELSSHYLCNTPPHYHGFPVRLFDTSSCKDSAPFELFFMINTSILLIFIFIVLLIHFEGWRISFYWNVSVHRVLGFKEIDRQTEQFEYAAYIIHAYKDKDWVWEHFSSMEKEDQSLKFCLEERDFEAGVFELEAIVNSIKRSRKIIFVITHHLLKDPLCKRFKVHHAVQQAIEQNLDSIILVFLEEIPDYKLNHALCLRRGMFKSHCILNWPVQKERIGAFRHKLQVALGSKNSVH
In short: as §1

hTLR1 and hTLR2 = hTLR1 and hTLR2 (Homo sapiens, UniProt O60603+Q15399); test: SEC-LS assay of TLR1/2 heterodimer formation; assay type: biochemical; conditions: CU-T12-9 0 to 40 μM or Pam3CSK4 260 nM (400 ng/ml)
In short: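 Human TLR2 in PBS pH 7.4 preincubated 2 h at RT with test compound or Pam3CSK4. Equimolar hTLR1 then added (final about 10 μM each) for 2 h at 37°C. Both proteins were baculovirus/insect-cell products. Samples filtered (0.1 μm) and run on size-exclusion column in PBS at 1 ml/min. Detection by in-line multi-angle light scattering, refractive index and UV.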

Sequence of human TLR2 (O60603 21-784): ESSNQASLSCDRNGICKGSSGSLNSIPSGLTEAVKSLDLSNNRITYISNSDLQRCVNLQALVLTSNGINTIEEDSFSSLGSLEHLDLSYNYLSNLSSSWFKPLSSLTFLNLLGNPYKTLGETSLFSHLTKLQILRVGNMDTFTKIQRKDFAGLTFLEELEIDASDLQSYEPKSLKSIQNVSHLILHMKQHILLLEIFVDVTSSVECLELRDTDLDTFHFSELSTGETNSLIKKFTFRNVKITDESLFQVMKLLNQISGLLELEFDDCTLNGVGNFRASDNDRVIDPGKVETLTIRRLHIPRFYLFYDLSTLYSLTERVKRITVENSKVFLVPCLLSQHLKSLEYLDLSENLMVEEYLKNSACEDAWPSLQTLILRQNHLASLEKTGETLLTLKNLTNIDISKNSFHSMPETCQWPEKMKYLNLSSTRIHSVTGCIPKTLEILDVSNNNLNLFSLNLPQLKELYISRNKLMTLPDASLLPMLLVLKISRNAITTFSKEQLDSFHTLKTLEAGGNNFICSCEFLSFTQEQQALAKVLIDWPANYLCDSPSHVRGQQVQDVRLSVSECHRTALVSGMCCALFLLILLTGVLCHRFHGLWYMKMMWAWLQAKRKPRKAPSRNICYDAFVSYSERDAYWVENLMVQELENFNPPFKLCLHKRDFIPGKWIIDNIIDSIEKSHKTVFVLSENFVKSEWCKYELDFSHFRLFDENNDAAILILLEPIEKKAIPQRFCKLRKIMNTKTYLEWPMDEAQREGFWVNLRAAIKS
Sequence of human TLR2 (Q15399 25-786): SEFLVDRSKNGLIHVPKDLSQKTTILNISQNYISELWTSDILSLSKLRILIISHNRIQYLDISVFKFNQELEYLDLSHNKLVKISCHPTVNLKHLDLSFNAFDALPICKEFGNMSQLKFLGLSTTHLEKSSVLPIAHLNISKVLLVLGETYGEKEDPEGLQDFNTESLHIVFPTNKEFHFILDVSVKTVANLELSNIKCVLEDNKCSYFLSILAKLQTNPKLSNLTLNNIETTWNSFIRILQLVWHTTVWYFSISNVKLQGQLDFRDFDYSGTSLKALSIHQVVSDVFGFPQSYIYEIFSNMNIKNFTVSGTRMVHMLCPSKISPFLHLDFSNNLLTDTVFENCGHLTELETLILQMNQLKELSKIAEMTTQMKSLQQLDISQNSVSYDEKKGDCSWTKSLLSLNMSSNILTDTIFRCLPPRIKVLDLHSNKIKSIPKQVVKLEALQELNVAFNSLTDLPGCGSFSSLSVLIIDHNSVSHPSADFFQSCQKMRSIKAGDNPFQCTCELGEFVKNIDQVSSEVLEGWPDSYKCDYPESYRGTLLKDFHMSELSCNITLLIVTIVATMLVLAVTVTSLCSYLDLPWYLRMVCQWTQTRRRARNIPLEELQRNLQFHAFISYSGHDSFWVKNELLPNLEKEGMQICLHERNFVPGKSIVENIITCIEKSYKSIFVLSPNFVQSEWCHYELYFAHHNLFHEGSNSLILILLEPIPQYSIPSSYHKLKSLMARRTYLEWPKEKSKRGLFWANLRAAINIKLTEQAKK
Sequence of human TLR5 (O60602 21-858): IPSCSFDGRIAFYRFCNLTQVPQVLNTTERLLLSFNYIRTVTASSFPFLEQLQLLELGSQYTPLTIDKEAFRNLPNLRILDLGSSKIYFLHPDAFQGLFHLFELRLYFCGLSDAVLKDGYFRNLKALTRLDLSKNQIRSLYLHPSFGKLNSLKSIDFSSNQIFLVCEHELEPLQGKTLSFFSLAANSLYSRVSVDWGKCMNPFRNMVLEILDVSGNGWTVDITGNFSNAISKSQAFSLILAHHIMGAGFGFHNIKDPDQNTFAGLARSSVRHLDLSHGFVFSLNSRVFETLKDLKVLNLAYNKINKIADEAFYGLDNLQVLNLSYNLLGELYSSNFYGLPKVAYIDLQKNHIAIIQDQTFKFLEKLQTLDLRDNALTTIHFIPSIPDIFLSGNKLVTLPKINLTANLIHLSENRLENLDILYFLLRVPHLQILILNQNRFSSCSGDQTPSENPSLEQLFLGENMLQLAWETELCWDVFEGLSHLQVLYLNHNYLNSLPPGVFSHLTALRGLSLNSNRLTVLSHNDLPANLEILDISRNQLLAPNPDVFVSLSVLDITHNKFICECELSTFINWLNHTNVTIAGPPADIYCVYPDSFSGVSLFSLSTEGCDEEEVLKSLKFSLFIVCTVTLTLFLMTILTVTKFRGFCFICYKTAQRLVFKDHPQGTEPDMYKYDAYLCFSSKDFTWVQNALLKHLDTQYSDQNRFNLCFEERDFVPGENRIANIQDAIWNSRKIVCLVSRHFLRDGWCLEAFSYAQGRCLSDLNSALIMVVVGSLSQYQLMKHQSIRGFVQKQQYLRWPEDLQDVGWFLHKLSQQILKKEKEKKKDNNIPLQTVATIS
Sequence of hTLR1 and hTLR2 (Q15399 25-580 limits assumed): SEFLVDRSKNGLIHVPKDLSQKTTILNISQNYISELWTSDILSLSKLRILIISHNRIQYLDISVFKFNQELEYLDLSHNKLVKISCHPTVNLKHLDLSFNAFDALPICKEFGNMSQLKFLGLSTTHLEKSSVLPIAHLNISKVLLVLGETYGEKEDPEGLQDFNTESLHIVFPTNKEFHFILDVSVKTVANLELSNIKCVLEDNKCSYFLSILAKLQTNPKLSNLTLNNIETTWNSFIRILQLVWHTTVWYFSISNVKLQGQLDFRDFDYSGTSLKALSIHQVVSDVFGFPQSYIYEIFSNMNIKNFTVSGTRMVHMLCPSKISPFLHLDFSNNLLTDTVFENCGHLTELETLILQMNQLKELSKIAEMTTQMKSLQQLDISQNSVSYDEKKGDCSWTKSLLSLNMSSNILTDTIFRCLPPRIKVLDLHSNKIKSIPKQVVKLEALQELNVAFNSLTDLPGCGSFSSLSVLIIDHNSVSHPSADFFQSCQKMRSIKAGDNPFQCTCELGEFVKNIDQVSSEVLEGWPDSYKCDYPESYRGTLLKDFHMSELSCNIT
Sequence of hTLR1 and hTLR2 (O60603 21-588 limits assumed): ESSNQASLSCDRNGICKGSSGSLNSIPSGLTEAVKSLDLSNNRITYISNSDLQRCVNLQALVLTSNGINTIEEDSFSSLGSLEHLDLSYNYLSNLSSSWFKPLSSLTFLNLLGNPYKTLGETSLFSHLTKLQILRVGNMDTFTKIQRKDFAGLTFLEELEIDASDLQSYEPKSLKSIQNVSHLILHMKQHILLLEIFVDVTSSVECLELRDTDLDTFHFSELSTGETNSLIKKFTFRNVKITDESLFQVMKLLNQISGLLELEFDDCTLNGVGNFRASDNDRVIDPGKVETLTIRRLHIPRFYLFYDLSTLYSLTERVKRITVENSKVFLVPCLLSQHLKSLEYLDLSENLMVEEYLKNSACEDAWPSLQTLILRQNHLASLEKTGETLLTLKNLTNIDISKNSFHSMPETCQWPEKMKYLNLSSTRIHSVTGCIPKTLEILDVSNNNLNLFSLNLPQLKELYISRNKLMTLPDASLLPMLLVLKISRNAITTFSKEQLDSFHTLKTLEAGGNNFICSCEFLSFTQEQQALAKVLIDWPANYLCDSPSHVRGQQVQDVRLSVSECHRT
Sequence of human TLR1/2 (Q15399 25-580 limits assumed): as the sequence (Q15399 25-580 limits assumed) above
Sequence of human TLR1/2 (O60603 21-588 limits assumed): as the sequence (O60603 21-588 limits assumed) above

EC50 (human TLR2): 52.9 ± 6.2 nM | activation of SEAP signaling, hTLR2 (human TLR2; 0 to 20 μM, 24 hours): strongly activate | increase in potency relative to GA (factor) (human TLR2; replacement of –NO2 at R3): 50 | competition with Biotin-Pam3 binding to TLR1/2 (human TLR1/2): can compete | EC50 (TNF-α): 60.5 ± 17 nM | activation of SEAP signaling, TLR5 (human TLR5): not in other TLR-overexpressing cells | activation of SEAP signaling, TLR3 (human TLR3): not in other TLR-overexpressing cells | TLR1/2 heterodimer formation (hTLR1 and hTLR2): Heterodimer formation was detected
SMILES: CNc1ccc([N+](=O)[O-])cc1-n1cnc(-c2ccc(C(F)(F)F)cc2)c1 [CU-T12-9, N-methyl-4-nitro-2-(4-(4-(trifluoromethyl)phenyl)-1H-imidazol-1-yl)aniline]
cytotoxicity (HEK-Blue hTLR2 cells): negligible cytotoxicity

Reference: PMC4474499 (Science Advances, 2015)
